Data from ChEMBL document CHEMBL1131374, “Inhibition of Fc epsilon RI-mediated activation of mast cells by 2,3,4-trihydropyrimidino[2,1-a]isoquinolines” (J Med Chem, 1998).

Columns and labels:
[1] = The cell toxicity on CPII mouse mast cells transfected with TNF-alpha 3' nontranslated sequences reporter gene plasmid; type: cell-based; details: read-out: TC50 (the source's name)
[2] = The Hexosaminidase release concentration in CPII mouse mastcells transfected with TNF-alpha 3' reporter gene plasmid was measured; type: functional
[3] = (§1) The Inhibitory potency on CPII mouse mastcells transfected with TNF-alpha 3' reporter gene plasmid was measured by reporter gene assay; type: functional
[4] = as §1; type: functional; remark: listed apart in the source
Method in brief: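 Clone 12: CPII cells stably carrying a TNFα promoter–luciferase–TNFα 3′ construct. Cells exposed to compound 1 h, then triggered with (dinitrophenyl)albumin/anti-dinitrophenyl-IgE complex. Luciferase read after 6 h incubation. Screening single dose 10 μM; a hit was over 50% inhibition of induction with under 20% toxicity.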

Structure (SMILES)	IC50 [2] [µM]	IC50 [3] [µM]	IC50 [4] [µM]	CC50 [1] [µM]
CC(C)(C)c1ccc(C2=Cc3ccc(NC(=O)Cc4ccccn4)cc3C3=NCCCN23)cc1	4.8	4.8	–	8.8
CC(C)(C)c1ccc(C2=C(Cc3ccccc3)c3ccccc3C3=NCCCN32)cc1	2.9	2	–	5
CC(C)(C)c1ccc(C2=Cc3ccc(N/C(S)=N/C4CCCCC4)cc3C3=NCCCN23)cc1	3.3	2.6	–	9.9
CCOc1ccc(CC2=C(CCCc3cccc4ccccc34)N3CCCN=C3c3ccccc32)cc1	3.5	1.5	–	5.5
CCCCC1=C(c2ccc(C(C)(C)C)cc2)N2CCCN=C2c2ccccc21	0.6	0.3	–	2.1
C1=C(Cc2ccccc2)c2ccccc2C2=NCCCN12	> 10	–	> 10	> 10
CC(C)(C)c1ccc(C2=Cc3ccc(NC(=O)Nc4ccc(Cl)cc4Cl)cc3C3=NCCCN23)cc1	17	3.3	–	5.8
CCCCCCC1=Cc2ccccc2C2=NCCCN12	4.5	–	> 10	> 10
C[Si](C)(C)c1ccc(C2=C(Cc3ccccc3)c3ccccc3C3=NCCCN32)cc1	1.2	0.8	–	5.5
C1=C(/C=C/c2ccccc2)N2CCCN=C2c2ccccc21	4.1	> 10	–	> 10
CC(C)(C)c1ccc(C2=Cc3ccc(NC(=O)NC4CCCCC4)cc3C3=NCCCN23)cc1	2.1	1.7	–	4.8
CN(C)CCC1=C(c2ccc(C(C)(C)C)cc2)N2CCCN=C2c2ccccc21	> 10	> 10	–	> 10
CC(C)(C)c1ccc(C2=Cc3ccc(N)cc3C3=NCCCN23)cc1	3	1.7	–	7.8
Clc1ccc(OCC2=Cc3ccccc3C3=NCCCN23)cc1	> 25	–	9	> 10
CC1=Cc2ccccc2C2=NCCCN12	> 25	–	> 10	> 10
COc1cc(C2=Cc3ccccc3C3=NCCCN23)cc(OC)c1OC	> 25	–	> 10	> 10

The next lines start with results.

IC50 [2] [µM]	IC50 [3] [µM]	IC50 [4] [µM]	Structure (SMILES)	CC50 [1] [µM]
0.6	0.6	–	CC(C)(C)c1ccc(C2=Cc3ccc(N(Cc4ccccc4)Cc4ccccc4)cc3C3=NCCCN23)cc1	2.6
0.7	0.9	–	CC(C)(C)c1ccc(C2=Cc3ccccc3C3=NCCCN23)cc1	5.7
0.9	0.8	–	C1=C(c2ccc(OCc3ccccc3)cc2)N2CCCN=C2c2ccccc21	3.5
> 25	> 10	–	N[C@@H](Cc1ccccc1)C1=Cc2ccccc2C2=NCCCN12	> 25
12	–	> 10	C1=C(c2ccccc2)N2CCCN=C2c2ccccc21	> 10
0.5	–	0.7	C1=C(c2ccc(CCc3ccccc3)cc2)N2CCCN=C2c2ccccc21	2.1
2.6	0.9	–	CCOc1ccc(CC2=C(c3ccc(CCc4ccccc4)cc3)N3CCCN=C3c3ccccc32)cc1	9
0.3	0.2	–	CCCCC1=C(c2ccc(CCc3ccccc3)cc2)N2CCCN=C2c2ccccc21	2.7
5.5	–	> 10	Clc1ccc(C2=Cc3ccccc3C3=NCCCN23)cc1	> 10
0.9	0.6	–	c1ccc(CCc2ccc(C3=C(Cc4ccccc4)c4ccccc4C4=NCCCN43)cc2)cc1	2.2
0.5	–	0.8	C[Si](C)(C)c1ccc(C2=Cc3ccccc3C3=NCCCN23)cc1	3.2
1.7	–	1.5	C1=C(c2ccc(-c3ccccc3)cc2)N2CCCN=C2c2ccccc21	3.9
